This is an account of results in ChEMBL document CHEMBL1140925, “Nuclear factor-kappaB mediated inhibition of cytokine production by imidazoline scaffolds” (J Med Chem, 2009).

Experiment [1] can be described thus: (§1) Inhibition of TNF-alpha-induced NF-kappaB-mediated transcription expressed in human HeLa cells preincubated for 30 mins before addition of TNFalpha measured after 8 hrs by luciferase reporter gene assay. Type of experiment: cell-based. A digest of the protocol: (§2)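 HeLa/NF-κB-luc cells (5.0 × 10⁵ cells/mL) were grown 24 h, then switched to serum-free DMEM. They were pretreated 30 min at 37 °C with 0.05–20 µM imidazoline (1% DMSO vehicle), then stimulated with 25 ng/mL TNF-α for 8 h. Steady-Glo luminescence was normalized to TNF-α activation, and EC50 was taken from a variable-slope sigmoidal fit. Values are the mean of two independent experiments.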

Experiment [2] concerns HeLa. Described as §1. Type of experiment: cell-based. A digest of the protocol:
as §2

The test system of experiment [3] is HeLa. Nature of the experiment: Induction of NF-kappaB-mediated transcription expressed in human HeLa cells at 20 uM by luciferase reporter gene assay. Type of experiment: cell-based. In outline:
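Stably integrated NF-κB-luc HeLa cells, hygromycin-selected, were exposed to 20 µM imidazoline without TNF-α activation. Firefly luciferase was read after 8 h, and signal was normalized to the TNF-α activation control.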

Experiment [4] relates to Blood. The experiment can be described thus: Antiinflammatory activity in human whole blood assessed as inhibition of IL-1-beta-induced TNFalpha production preincubated 2 hrs before addition of IL1-beta measured after 18 hrs by ELISA. Type of experiment: functional, tissue-based. A digest of the protocol: (§3)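 Human blood from donors with white count in the normal range, diluted 1:10 in RPMI-1640 with 10% FBS, penicillin and streptomycin. Aliquots were preincubated with vehicle (0.1% DMSO final) or compound at 10, 3, 1, 0.3 or 0.1 µM final for 2 h at 37 °C, 5% CO2. IL-1β (200 U/mL) was then added for 18 h, and plasma was collected and frozen. Cytokine was measured by ELISA.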

Experiment [5] relates to Blood. The experiment can be described thus: Antiinflammatory activity in human whole blood assessed as inhibition of IL-1-beta-induced IL6 production preincubated 2 hrs before addition of IL1-beta measured after 18 hrs by ELISA. Type of experiment: functional, tissue-based. In outline: as §3
Experiment [6] concerns HeLa. The experiment can be described thus: Inhibition of TNF-alpha-induced NF-kappaB-mediated transcription expressed in human HeLa cells co-transfected with renilla luciferase-TK gene preincubated for 30 mins before TNFalpha challenge measured after 8 hrs by dual-glo luciferase reporter gene assay. Type of experiment: cell-based. A digest of the protocol: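 HeLa cells were transiently cotransfected (lipofectamine 2000, 5–6 h) with 6×κB pNF-κB-luc and the pRL-TK Renilla control, then grown 24 h. They were pretreated 30 min with 0.312–20 µM (1% DMSO vehicle), then stimulated with 25 ng/mL TNF-α for 8 h at 37 °C. Dual-Glo firefly signal was normalized to Renilla luminescence.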

Activity calls are given as the source filed them. The rule behind the calls is not given here.

In turn, `c1ccc(Cn2c(-c3ccccc3)nc(-c3ccccc3)c2-c2ccccc2)cc1` registered an EC50 in experiment [1] of 27.7 µM. Also, the Activity entry in the experiment with HeLa [2], with Blood [4] and in the experiment with Blood [5] was “Dose-dependent effect” throughout. For the same compound, the logEC50 with HeLa [2] came out at 1.44. Further, in the experiment on HeLa [3], the result was inactive.
`CCOC(=O)[C@]1(c2ccccc2)N=C(c2ccccc2)N(Cc2ccccc2)[C@@H]1c1ccccc1` [listing 1 of 2 here] had a concentration giving a half-maximal response (EC50) in experiment [1] of 1.6 µM. In addition, the IC50 in the experiment with Blood [4] worked out at 0.6 µM; in the experiment on Blood [5] it was 0.2 µM.
As to `CCOC(=O)[C@@]1(c2ccccc2)N=C(c2ccccc2)N(Cc2ccccc2)[C@H]1c1ccccc1`, the concentration for a half-maximal effect (EC50) in experiment [1] came to 2.9 µM. Besides, the Activity entry in the experiment on HeLa [2], in the experiment on Blood [4] and in the experiment with Blood [5] was “Dose-dependent effect” in each case. Moreover, in the experiment on HeLa [2], the logEC50 was 0.469. Besides, the outcome in the experiment on HeLa [3] was inactive. Also, the half-maximal inhibitory concentration (IC50) in the experiment with Blood [4] (Homo sapiens, Blood) came out at 0.7 µM; in the experiment with Blood [5] (Homo sapiens, Blood) it was 0.583 µM.
Turning to `CCOC(=O)[C@]1(c2ccccc2)N=C(c2ccccc2)N(Cc2ccccc2)[C@@H]1c1ccccc1` [listing 2 of 2 here], the Activity entry with HeLa [2], in the experiment on Blood [4] and in the experiment with Blood [5] was “Dose-dependent effect” throughout. Besides, the logEC50 in the experiment on HeLa [2] was 0.209. Also, in the experiment with HeLa [3], the result was inactive.
`OC[C@]1(c2ccccc2)N=C(c2ccccc2)N(Cc2ccccc2)[C@@H]1c1ccccc1` (racemic) showed an EC50 in experiment [1] above 20 µM. Besides, the Activity entry in the experiment on HeLa [2] and in the experiment with Blood [5] was “Dose-dependent effect” throughout. Moreover, the outcome in the experiment with HeLa [3] was inactive. Further, the logIC50 in the experiment on Blood [4] was determined as 1.29. In addition, the concentration for half-maximal inhibition (IC50) in the experiment with Blood [5] (Homo sapiens, Blood) was above 20 µM.
Compound `O=C(OCc1ccccc1)[C@]1(c2ccccc2)N=C(c2ccccc2)N(Cc2ccccc2)[C@@H]1c1ccccc1` (racemic) displayed an EC50 in experiment [1] of 3.5 µM. In the experiment on HeLa [2], the Activity entry was “Dose-dependent effect” and the logEC50 is 0.54. Moreover, in the experiment with HeLa [3], the result was inactive. Also, in the experiment with Blood [4], the Activity entry is “Dose-dependent effect” and the logIC50 is 0.51. Also, in the experiment with Blood [4] (Homo sapiens, Blood), the half-maximal inhibitory concentration (IC50) is 3.2 µM. Moreover, in the experiment on Blood [5], the Activity entry is “Dose-dependent effect” and the logIC50 came out at 0.77.
As for `NC(=O)[C@]1(c2ccccc2)N=C(c2ccccc2)N(Cc2ccccc2)[C@@H]1c1ccccc1` (racemic), a half-maximal response in experiment [1] (EC50) required 26.2 µM. Besides, the Activity entry in the experiment on HeLa [2] and in the experiment with Blood [5] was “Dose-dependent effect” each time. In the experiment on HeLa [2], this compound had a logEC50 of 1.55. For the same compound, the result in the experiment on HeLa [3] was inactive. For the same compound, the logIC50 stood at 1.668 with Blood [4] and 1.08 in the experiment on Blood [5]. Besides, the half-inhibitory concentration (IC50) was above 20 µM in the experiment on Blood [4] (Homo sapiens, Blood) and 11.9 µM with Blood [5] (Homo sapiens, Blood).
Compound `c1ccc(CN2C(c3ccccc3)=N[C@H](c3ccccc3)[C@H]2c2ccccc2)cc1` (racemic) displayed an EC50 in experiment [1] of 4.59 µM. Further, in the experiment with HeLa [2], the Activity entry was “Dose-dependent effect” and the logEC50 is 0.66. Also, the outcome in the experiment with HeLa [3] was inactive. Besides, in the experiment with Blood [4], the Activity result was “Dose-dependent effect” and the logIC50 is given as 0.39. For the same compound, the Activity entry in the experiment with Blood [5] is “Dose-dependent effect”. Further, the IC50 with Blood [5] (Homo sapiens, Blood) was determined as 2.47 µM.
On to `c1ccc(CN2C(c3ccccc3)=N[C@@H](c3ccccc3)[C@H]2c2ccccc2)cc1` (racemic), for which it took 11 µM to reach a half-maximal effect in experiment [1] (EC50). In addition, the Activity result in the experiment with HeLa [2], with Blood [4] and in the experiment on Blood [5] was “Dose-dependent effect” each time. In the experiment with HeLa [2], this compound gave a logEC50 of 1.04. Also, in the experiment with HeLa [3], the outcome was inactive. The logIC50 in the experiment with Blood [4] was determined as 0.38. Also, the IC50 with Blood [5] (Homo sapiens, Blood) came to 2.4 µM.
In experiment [1], `COC(=O)[C@]1(c2ccccc2)N=C(c2ccccc2)N(Cc2ccccc2)[C@@H]1c1ccccc1` (racemic) displayed an EC50 of 7.47 µM. Moreover, the Activity entry in the experiment with HeLa [2], with Blood [4] and with Blood [5] was “Dose-dependent effect” in each case. The logEC50 with HeLa [2] is 0.87. Besides, the result with HeLa [3] was inactive. Moreover, the values for the logIC50 in the experiment with Blood [4] and with Blood [5] were 0.4761 and 0.446, respectively. In addition, the concentration for half-maximal inhibition (IC50) with Blood [4] (Homo sapiens, Blood) amounted to 2.79 µM.
As to `CCOC(=O)[C@]1(c2ccccc2)N=C(c2ccccc2)N(Cc2ccccc2)[C@@H]1c1ccccc1` (racemic), the Activity entry in the experiment with HeLa [2], in the experiment with Blood [4] and in the experiment on Blood [5] was “Dose-dependent effect” throughout. Further, the logEC50 in the experiment on HeLa [2] is 0.4; in the experiment on HeLa [6], 0.67. Further, the result in the experiment with HeLa [3] was inactive.
`O=C(O)[C@]1(c2ccccc2)N=C(c2ccccc2)N(Cc2ccccc2)[C@@H]1c1ccccc1` (racemic; 1) [listing 1 of 2 here]: the EC50 in experiment [1] amounted to 0.95 µM. The 50% inhibitory concentration (IC50) with Blood [4] (Homo sapiens, Blood) is above 20 µM; in the experiment with Blood [5] (Homo sapiens, Blood), above 20 µM.
Take `O=C(O)[C@]1(c2ccccc2)N=C(c2ccccc2)N(Cc2ccccc2)[C@@H]1c1ccccc1` (racemic; 1) [listing 2 of 2 here]: the Activity entry in the experiment with HeLa [2], with Blood [4] and in the experiment with Blood [5] was “Dose-dependent effect” each time. For the same compound, in the experiment on HeLa [3], the result was inactive.
For `O=C(O)[C@]1(c2ccccc2)N=C(c2ccccc2)N(Cc2ccccc2)[C@@H]1c1ccccc1` (racemic; 2), the outcome in the experiment with HeLa [2] and with HeLa [3] was inactive.
